Test results published in ChEMBL document CHEMBL1127462, “Novel dual inhibitors of 5-lipoxygenase and thromboxane A2 synthetase: synthesis and structure-activity relationships of 3-pyridylmethyl-substituted 2-amino-6-hydroxybenzothiazole derivatives” (J Med Chem, 1994).

Legend:
[1] = target: Cyclooxygenase (Rattus norvegicus); experiment: Inhibitory activity against the production of prostaglandin E2 (PGE2) in glycogen-induced peritoneal cells of rat
Rattus norvegicus [2] = experiment: Tested for the ability to decrease lesion area in the colon of the TNB/ethanol-induced chronic colitis rats at the dosage of 100 mg/kg/day; assay type: functional
In short: (§1)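 TNB/ethanol colitis rats dosed orally (0.5% MC suspension) once daily for 11 days from day 3, killed day 14. Ethanol-only group as baseline. Colonic MPO activity measured; lesion area (mm²/colon) by stereomicroscope. % inhibition = [1 − (test − ethanol)/(control − ethanol)] × 100. Mean ± SEM.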

Thromboxane-A synthase [3] = target: T1, Thromboxane-A synthase (Rattus norvegicus, UniProt P49430); experiment: Inhibitory activity against the production of thromboxane B2 (TXB2) in glycogen-induced peritoneal cells of rat; assay type: functional
T1 sequence (P49430 whole entry): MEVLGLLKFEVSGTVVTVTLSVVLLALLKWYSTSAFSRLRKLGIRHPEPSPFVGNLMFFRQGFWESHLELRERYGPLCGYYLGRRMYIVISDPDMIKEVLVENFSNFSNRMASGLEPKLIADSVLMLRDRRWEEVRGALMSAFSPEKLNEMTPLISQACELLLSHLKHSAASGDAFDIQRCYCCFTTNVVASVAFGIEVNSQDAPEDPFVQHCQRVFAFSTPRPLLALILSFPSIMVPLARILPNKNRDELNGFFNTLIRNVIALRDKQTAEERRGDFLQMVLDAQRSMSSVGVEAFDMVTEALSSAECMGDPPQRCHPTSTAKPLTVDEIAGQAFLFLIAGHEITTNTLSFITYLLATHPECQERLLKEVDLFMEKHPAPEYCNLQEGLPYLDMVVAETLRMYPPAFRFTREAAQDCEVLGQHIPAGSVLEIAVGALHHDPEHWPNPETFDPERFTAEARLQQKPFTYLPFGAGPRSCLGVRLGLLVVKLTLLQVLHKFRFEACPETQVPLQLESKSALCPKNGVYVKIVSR
In short: (§2)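 Peritoneal leukocytes elicited in male F344 rats by ip 6% glycogen, suspended in Ca/Mg-free HBSS (5 × 10⁶ cells/mL). Cells preincubated 5 min at 37 °C with compound or vehicle (0.1% DMSO/0.1% BSA), stimulated with A23187 (4 μM, 10 min, 37 °C), stopped with BW755C. LTB₄, TXB₂ and PGE₂ in supernatant by radioimmunoassay. Duplicate points; IC50 by probit analysis.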

[4] = Tested for the suppression ratio, the difference between the amount of PGE-2 produced in the test groups and the control group at the dosage of 100 mg/kg; assay type: functional
In short: (§3)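 Male F344 rats (9 weeks, fasted 2 days) given a single intracolonic dose of 30 mg TNB in 0.25 mL 50% ethanol. Day 7: one oral dose in 0.5% MC, or vehicle. Killed 6 h later; colon incubated with A23187 (2 μg/mL) in Tyrode, 15 min, 37 °C. Eicosanoids by radioimmunoassay. Suppression versus vehicle controls; mean ± SEM.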

[5] = Tested for inhibitory activity against thromboxane B2 (TXB2) in human platelets
In short: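 Washed human platelets (3 × 10⁸ cells/mL) in Tris-HCl-saline, pH 7.4, with 10 μM indomethacin. Preincubated 5 min at 25 °C with compound, PGH₂ (1 μg/mL) for 3 min at 25 °C, citrate/ethanol stop. TXB₂ in supernatant by radioimmunoassay. Duplicate points; IC50 by probit analysis.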

[6] = Tested for the suppression ratio, the difference between the amount of TXB2 produced in the test groups and the control group at the dosage of 100 mg/kg; assay type: functional
In short: as §3

Thromboxane-A synthase [7] = target: T2, Thromboxane-A synthase (Homo sapiens, UniProt P24557); experiment: Tested for inhibitory activity against thromboxane A2 (TXA2) synthetase in microsome of human platelets
T2 sequence (P24557 whole entry): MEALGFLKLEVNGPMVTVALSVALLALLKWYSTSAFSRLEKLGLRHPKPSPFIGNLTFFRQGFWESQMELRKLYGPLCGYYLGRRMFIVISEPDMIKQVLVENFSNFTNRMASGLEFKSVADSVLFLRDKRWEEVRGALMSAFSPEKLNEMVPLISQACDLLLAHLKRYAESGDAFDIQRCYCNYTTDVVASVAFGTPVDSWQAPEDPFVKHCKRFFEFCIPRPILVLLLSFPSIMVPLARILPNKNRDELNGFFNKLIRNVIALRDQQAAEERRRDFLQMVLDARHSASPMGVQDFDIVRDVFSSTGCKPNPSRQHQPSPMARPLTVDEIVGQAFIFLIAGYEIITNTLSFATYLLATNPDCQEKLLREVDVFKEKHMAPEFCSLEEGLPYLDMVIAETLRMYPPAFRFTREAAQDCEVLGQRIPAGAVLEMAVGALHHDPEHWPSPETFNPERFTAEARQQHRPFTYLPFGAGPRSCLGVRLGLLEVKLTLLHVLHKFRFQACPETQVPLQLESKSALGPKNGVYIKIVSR
In short: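 Platelet microsome fraction (105000g) resuspended in 50 mM Tris-HCl-saline, pH 7.4, with 10 μM indomethacin. 20 μg protein preincubated 5 min at 25 °C with compound, PGH₂ (1 μg/mL) for 1 min at 25 °C, citric acid/ethanol stop. TXB₂ by radioimmunoassay. Duplicate points; IC50 by probit analysis.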

[8] = target: T3, Polyunsaturated fatty acid 5-lipoxygenase (Rattus norvegicus, UniProt P12527); experiment: Inhibitory activity against the production of leukotriene B4 (LTB4) in glycogen-induced peritoneal cells of rat; assay type: functional
T3 sequence (P12527 whole entry): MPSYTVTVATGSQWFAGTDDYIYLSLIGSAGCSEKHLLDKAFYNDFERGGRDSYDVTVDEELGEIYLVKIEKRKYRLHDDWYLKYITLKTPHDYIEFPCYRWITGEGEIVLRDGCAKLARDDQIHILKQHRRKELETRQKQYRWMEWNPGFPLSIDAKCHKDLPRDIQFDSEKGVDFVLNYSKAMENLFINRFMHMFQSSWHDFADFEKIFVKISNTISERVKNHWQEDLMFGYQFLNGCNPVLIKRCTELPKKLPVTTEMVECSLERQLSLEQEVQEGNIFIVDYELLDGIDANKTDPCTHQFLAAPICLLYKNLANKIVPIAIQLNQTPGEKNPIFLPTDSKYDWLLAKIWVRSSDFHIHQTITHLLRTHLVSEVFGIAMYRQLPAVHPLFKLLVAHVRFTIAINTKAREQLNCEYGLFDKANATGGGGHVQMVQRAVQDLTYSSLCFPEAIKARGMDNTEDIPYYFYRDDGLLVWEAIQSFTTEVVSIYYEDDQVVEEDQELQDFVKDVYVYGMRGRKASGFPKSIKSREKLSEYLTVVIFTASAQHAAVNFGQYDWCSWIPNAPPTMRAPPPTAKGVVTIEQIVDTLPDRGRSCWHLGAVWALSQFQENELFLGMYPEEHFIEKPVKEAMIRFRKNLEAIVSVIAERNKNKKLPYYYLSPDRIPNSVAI
In short: as §2

[9] = Tested for the suppression ratio, the difference between the amount of LTB4 produced in the test groups and the control group at the dosage of 100 mg/kg; assay type: functional
In short: as §3

Homo sapiens [10] = species on record: Homo sapiens; experiment: Tested for inhibitory activity against the production of thromboxane B2 (TXB2) in human whole blood; assay type: functional, organism-based
In short: (§4)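 Heparinized (10 U/mL) fresh blood from healthy volunteers, 0.4 mL aliquots, preincubated 5 min at 37 °C with compound or vehicle (0.1% DMSO/0.1% BSA). A23187 (40 μM) added for 20 min. LTB₄, TXB₂, PGE₂ in plasma by radioimmunoassay. Duplicate points; IC50 by probit analysis.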

Homo sapiens [11] = species on record: Homo sapiens; experiment: Tested for inhibitory activity against the production of leukotriene B4 (LTB4) in human whole blood; assay type: functional, organism-based
In short: as §4

Homo sapiens [12] = species on record: Homo sapiens; experiment: Tested for inhibitory activity against the production of prostaglandin E2 (PGE2) in human whole blood; assay type: functional, organism-based
In short: as §4

[13] = target: T3, Polyunsaturated fatty acid 5-lipoxygenase; experiment: Tested for inhibitory activity against 5-lipoxygenase in microsome of RBL-1 cells; assay type: cell-based
In short: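 RBL-1 cells sonicated at 0 °C in 50 mM phosphate, pH 7.4, with 0.25 M sucrose and 1 mM EDTA. Homogenate preincubated 5 min at 37 °C with compound plus 2 mM glutathione, then arachidonic acid (0.2 mM) for 10 min at 37 °C. Formic acid stop, CHCl₃/MeOH extraction, 5-HETE by HPLC. Duplicate points; IC50 by probit analysis.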

Rattus norvegicus [14] = experiment: Tested for the ability to decrease lesion area in the colon of the TNB/ethanol-induced chronic colitis rats at the dosage of 500 mg/kg/day; assay type: functional
In short: as §1

Homo sapiens [15] = species on record: Homo sapiens; experiment: Tested for inhibitory activity against leukotriene B4 (LTB4) in human neutrophils; assay type: functional, organism-based
In short: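 Human blood neutrophils from heparinized blood (dextran sedimentation, Percoll gradient), 1 × 10⁶ cells/mL in Ca/Mg-free HBSS. Preincubated 5 min at 37 °C with compound or vehicle, A23187 (4 μM) for 10 min. LTB₄ in cell-free supernatant by radioimmunoassay. Duplicate points; IC50 by probit analysis.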

SMILES	IC50 [1] [nM]	inhibition in vivo at 100 mg/kg/day (Rattus norvegicus [2]) [%]	IC50 (Thromboxane-A synthase [3]) [nM]	IC50 [8] [nM]	other results
CCNc1nc2c(C)c(Cc3cccnc3)c(O)c(C)c2s1	> 100000	48	650	230	Suppression ratio [4]: 8%; IC50 [5]: 2300 nM; Suppression ratio [6]: 67%; IC50 (Thromboxane-A synthase [7]): 390 nM; Suppression ratio [9]: 83%
CCc1c(O)c(OC)c(Cc2cccnc2)c2nc(NC)sc12	> 100000	–	330	< 100	–
CNc1nc2c(Cc3cccnc3)c(OC)c(O)c(C)c2s1	–	–	1300	170	–
CNc1nc2c(Cc3cccnc3)c(C)c(O)c(C)c2s1	–	39	–	–	IC50 (Homo sapiens [10]): 1100 nM; IC50 [5]: 80 nM; IC50 (Homo sapiens [11]): 830 nM; IC50 (Homo sapiens [12]): > 90000 nM; IC50 (Thromboxane-A synthase [7]): 9 nM; IC50 [13]: 230 nM
Oc1cc(-c2ccccc2)c2nc(NCc3cccnc3)sc2c1	9600	–	1400	7000	–
COc1cc2nc(NCc3cccnc3)sc2c(OC)c1O	–	–	5500	90	–
COc1c(O)c(C)c2sc(N)nc2c1Cc1cccnc1.Cl.Cl	> 100000	–	110	170	–
CCCNc1nc2c(Cc3cccnc3)c(C)c(O)c(C)c2s1.Cl.Cl	> 100000	–	90	< 100	–
Cc1c(O)c(C)c2sc(NCc3ccc(S(N)(=O)=O)cc3)nc2c1C	–	–	–	–	IC50 (Homo sapiens [10]): 42000 nM; Suppression ratio [4]: 0%; IC50 [5]: > 100000 nM; Suppression ratio [6]: 0%; IC50 (Homo sapiens [11]): 24000 nM; IC50 (Homo sapiens [12]): > 100000 nM; IC50 [13]: 210 nM; Suppression ratio [9]: 86%
CCNc1nc2c(C)c(C)c(O)c(Cc3cccnc3)c2s1	> 100000	64	2000	< 100	IC50 (Homo sapiens [10]): 34800 nM; Suppression ratio [4]: 41%; IC50 [5]: 4300 nM; Suppression ratio [6]: 53%; IC50 (Homo sapiens [11]): 500 nM; IC50 (Homo sapiens [12]): > 100000 nM; IC50 (Thromboxane-A synthase [7]): 810 nM; IC50 [13]: 270 nM; Suppression ratio [9]: 89%
Cc1c(O)c(Cc2cccnc2)c2sc(N)nc2c1C.Cl.Cl	> 100000	–	5300	250	–
Cc1c(O)c2ccccc2c2nc(NCc3cccnc3)sc12	5500	–	4000	1600	–
Cc1c(O)c(C)c2sc(N)nc2c1Cc1cccnc1	–	–	2	190	–
CCc1c(O)c(OC)c(Cc2cccnc2)c2nc(N)sc12	–	–	180	150	–
O=C(O)c1cc(/N=N/c2ccc(S(=O)(=O)Nc3ccccn3)cc2)ccc1O [SULFASALAZINE]	–	–	–	–	inhibition in vivo at 500 mg/kg/day (Rattus norvegicus [14]): 16%
CCNc1nc2c(Cc3cccnc3)c(C)c(O)c(C)c2s1	–	57	100	< 100	IC50 (Homo sapiens [10]): 560 nM; IC50 [5]: 60 nM; IC50 (Homo sapiens [11]): 1100 nM; IC50 (Homo sapiens [12]): > 91000 nM; IC50 (Thromboxane-A synthase [7]): 10 nM; IC50 [13]: 910 nM; IC50 (Homo sapiens [15]): < 100 nM
Cc1c(O)c(C)c2sc(NCc3cccnc3)nc2c1C	–	81	2000	< 100	–
CNc1nc2c(C)c(Cc3cccnc3)c(O)c(C)c2s1.Cl.Cl	> 100000	–	< 100	300	–
Cc1cc(O)c(C)c2sc(NCc3cccnc3)nc12	–	71	4400	< 100	–
